mABHD4 FP = inhibitors of mouse ABHD4. purified mABHD4, FP-Rh probe fluorescence polarization. AID 720543. actives 0.54% (n = 370,000). Q8VD66. inhibition, % at 8.92 µM;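 active means inhibition exceeding the mean over every tested compound plus 3 SD, cut at about 30% in these data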
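Assay system: wild-type mouse ABHD4 protein; compound: single nominal dose of 8.92 µM, 0.89% DMSO final; schedule: 45 min + 60 min at 25 °C; measured by: FP readout, ex 525 nm / em 598 nm; evaluation: % inhibition of FP-Rh probe binding versus controls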
PRMT1 FP inh = PRMT1 (human) inhibition, primary screen; actives 1.3% (n = 370,000); Q99873; recombinant PRMT1, activity-based probe fluorescence polarization; inhibition, % at 2.79 µM;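 active means inhibition above about 21% made by adding two undisclosed values, limit read from the data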
SIAE inh = human SIAE inhibition, primary screen; Q9HAT2; actives 0.69% (n = 370,000); AID 1053197; inhibition, % at 9.66 µM; SIAE FP-Rh probe binding, fluorescence polarization;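 active means inhibition above a cutoff: mean of compounds within the control limits plus 3 SD of those, cut at about 17% in these data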
HTRA1 inhibitor = HTRA1 (human) protease inhibition; Q92743; recombinant HTRA1, FP-rhodamine activity-based probe, fluorescence polarization; inhibition, % at 5.96 µM; actives 0.5% (n = 340,000); AID 504803; in the data active means inhibition above about 36%
JMJD2C inh = inhibitors of human GASC-1 (JMJD2C) demethylase. Q9H3R0. GST-JMJD2C(1-420) H3K9me3 demethylation, DELFIA europium. inhibition, % at 2.35 µM. actives 0.069% (n = 330,000). AID 2099;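 active means more than half of a compound's replicate wells show inhibition beyond 50%, single wells judged on their own value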;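 further: signal counts dimethyl H3K9 product captured on neutravidin plate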
Target sequence (Q9H3R0 1-420 limits assumed): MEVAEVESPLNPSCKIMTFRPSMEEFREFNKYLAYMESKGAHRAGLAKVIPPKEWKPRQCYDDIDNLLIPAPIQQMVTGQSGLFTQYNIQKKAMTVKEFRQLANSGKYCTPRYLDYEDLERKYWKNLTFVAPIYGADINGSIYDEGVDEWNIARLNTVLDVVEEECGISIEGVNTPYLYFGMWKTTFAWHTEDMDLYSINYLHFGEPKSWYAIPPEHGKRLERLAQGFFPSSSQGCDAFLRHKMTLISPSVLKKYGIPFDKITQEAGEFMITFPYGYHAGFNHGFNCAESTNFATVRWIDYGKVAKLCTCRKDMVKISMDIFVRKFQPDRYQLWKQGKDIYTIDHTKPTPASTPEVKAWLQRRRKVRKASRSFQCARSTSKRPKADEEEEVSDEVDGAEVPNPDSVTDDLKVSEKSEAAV
PRMT1 inh conf = PRMT1 (human) inhibition, FP confirmation | shares compounds with PRMT1 FP inh | recombinant His-PRMT1, activity-based probe fluorescence polarization | inhibition, % at 2.79 µM | actives 42% (n = 3,300) | AID 687036;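 active means mean inhibition across replicates above the hit cutoff derived for the earlier primary screen, cut at about 22% in these data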
mABHD4 conf = confirmation of mouse ABHD4 inhibitors. shares compounds with mABHD4 FP. purified mABHD4, FP-Rh probe fluorescence polarization. inhibition, % at 8.92 µM. actives 55% (n = 1,800). AID 720658;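 active means mean inhibition across replicates above the hit cutoff set in the primary screen, cut at about 30% in these data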
SIAE confirm = confirmation of human SIAE inhibitors. actives 13% (n = 2,300). SIAE FP-Rh activity-based probe, fluorescence polarization. inhibition, % at 9.66 µM. shares compounds with SIAE inh;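 active means mean inhibition of the replicates above the hit cutoff set in the primary screen, cut at about 17% in these data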;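 further: inhibitors lower polarization as more probe stays unbound to SIAE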
Numbers stand for hits; ! = not active in a repeat. The list is not random: actives were taken first. Their share in the collection is about 2.4%.

COC(=O)C1=C(c2ccc(OCc3ccccc3)cc2)C[C@@H]2CC[C@H]1N2C(=O)NCc1ccc(OC)c(OC)c1 was read as mABHD4 FP 46.0, PRMT1 FP inh inactive, SIAE inh inactive, HTRA1 inhibitor inactive, JMJD2C inh inactive and mABHD4 conf 58.0.
`O=C(O)Cn1cc(/C=C2\C(=O)NC(=O)N(Cc3ccco3)C2=O)c2ccccc21` gave mABHD4 FP inactive, PRMT1 FP inh 27, SIAE inh inactive, HTRA1 inhibitor inactive, JMJD2C inh inactive and PRMT1 inh conf inactive.
O=[N+]([O-])c1ccc(NCc2ccccc2)c2nonc12 was read as mABHD4 FP 53.2, PRMT1 FP inh 167.6, SIAE inh 37.2, JMJD2C inh inactive, PRMT1 inh conf 158.7, mABHD4 conf 79.1 and SIAE confirm 29.2.
Screening CCOc1ccc(C(C)=O)cc1Cc1c(O)[nH]c(=S)[nH]c1=O returned mABHD4 FP inactive, PRMT1 FP inh inactive, SIAE inh inactive, HTRA1 inhibitor inactive and JMJD2C inh inactive.
O=C1NC(=O)N(CCNc2ncc(C(F)(F)F)cc2Cl)C(=O)C1Cc1ccc(Cl)cc1 (stereo unspecified) was read as mABHD4 FP inactive, PRMT1 FP inh inactive, SIAE inh inactive, HTRA1 inhibitor inactive and JMJD2C inh inactive.
`COc1cc(/C=C2/C(=O)NC(=O)N(c3ccc(C)cc3)C2=O)cc(OC)c1OC` gave mABHD4 FP inactive, PRMT1 FP inh inactive, SIAE inh inactive, HTRA1 inhibitor inactive and JMJD2C inh inactive.
`CCC1C2Cn3c(nc4ccccc43)C1N(C)O2` (stereo unspecified) gave mABHD4 FP inactive, PRMT1 FP inh inactive, SIAE inh inactive, HTRA1 inhibitor inactive and JMJD2C inh inactive.
Screening CC(C)(C)c1cc(O)ccc1O returned mABHD4 FP inactive, PRMT1 FP inh inactive and SIAE inh inactive.
For CC(C)CN1CCN(Cc2c(F)cccc2Cl)CC1CCO (stereo unspecified) the results were mABHD4 FP inactive, PRMT1 FP inh inactive, SIAE inh inactive, HTRA1 inhibitor inactive and JMJD2C inh inactive.
`Cn1cnc([N+](=O)[O-])c1Sc1ccc([N+](=O)[O-])cc1` gave mABHD4 FP inactive, PRMT1 FP inh 47.5, SIAE inh inactive, HTRA1 inhibitor inactive, JMJD2C inh inactive and PRMT1 inh conf inactive.
Screening CC(=O)n1cc(C=C2C(=O)NC(=O)NC2=O)c2ccccc21 returned mABHD4 FP inactive, PRMT1 FP inh inactive, SIAE inh inactive, HTRA1 inhibitor inactive and JMJD2C inh inactive.
Screening O=C(O)c1ccccc1-c1ccc(C=C2C(=O)N(c3ccccc3)C(=S)N(c3ccccc3)C2=O)o1 returned mABHD4 FP inactive, PRMT1 FP inh 39, SIAE inh inactive, HTRA1 inhibitor inactive, JMJD2C inh inactive and PRMT1 inh conf 59.
For CC(=O)N1CCN(c2ccc(N=Cc3c(O)n(-c4ccc(Cl)cc4)c(=O)[nH]c3=O)cc2)CC1 the results were mABHD4 FP 41.5, PRMT1 FP inh inactive, SIAE inh inactive, HTRA1 inhibitor inactive, JMJD2C inh inactive and mABHD4 conf inactive.
`COc1ccc(OCC(=O)N2CCN(C/C=C/c3ccccc3)CC2)cc1` gave mABHD4 FP inactive, PRMT1 FP inh inactive, SIAE inh inactive, HTRA1 inhibitor inactive and JMJD2C inh inactive.
NP(=O)(OCCCc1ccccc1)c1ccccc1 (stereo unspecified) was read as mABHD4 FP inactive, PRMT1 FP inh inactive, SIAE inh inactive, HTRA1 inhibitor inactive and JMJD2C inh inactive.
O=c1[nH]c(=S)n(-c2ccc(Br)cc2)c(O)c1C=Nc1ccc(N2CCOCC2)cc1 was read as mABHD4 FP inactive, PRMT1 FP inh inactive, SIAE inh inactive, HTRA1 inhibitor inactive and JMJD2C inh inactive.
For Cc1cccc(N2CCc3c2nc2ccccc2c3N)c1 the results were mABHD4 FP inactive, PRMT1 FP inh 32.5!, SIAE inh inactive, HTRA1 inhibitor inactive, JMJD2C inh inactive and PRMT1 inh conf inactive.
For COC(=O)N(c1ccccc1)P1(=S)OCCO1 the results were mABHD4 FP inactive, PRMT1 FP inh 30, SIAE inh inactive, HTRA1 inhibitor inactive, JMJD2C inh inactive and PRMT1 inh conf 44.
COc1ccc(CCNCc2ccc(Br)cc2)cc1OC was read as mABHD4 FP inactive, PRMT1 FP inh inactive, SIAE inh inactive, HTRA1 inhibitor inactive and JMJD2C inh inactive.
`Cc1ccc(CN2CCSc3ccc(C(=O)N4CCC5(CC4)OCCO5)cc32)cc1` gave mABHD4 FP inactive, PRMT1 FP inh inactive, SIAE inh inactive, HTRA1 inhibitor inactive and JMJD2C inh inactive.
For Cc1ccc(OP2(=O)Nc3cc(C)c(C)cc3S2)cc1 (stereo unspecified) the results were mABHD4 FP inactive, PRMT1 FP inh 67.5, SIAE inh inactive, HTRA1 inhibitor inactive and PRMT1 inh conf 60.2.
Screening COc1ccc(C(C)=O)cc1Cc1c(O)[nH]c(=S)[nH]c1=O returned mABHD4 FP inactive, PRMT1 FP inh 28, SIAE inh inactive, HTRA1 inhibitor inactive, JMJD2C inh inactive and PRMT1 inh conf inactive.
For O=c1[nH]sc2cc(F)ccc12 the results were mABHD4 FP inactive, PRMT1 FP inh 72.7, SIAE inh inactive, HTRA1 inhibitor inactive, JMJD2C inh inactive and PRMT1 inh conf 68.9.
Screening O=c1[nH]c(O)c(C=Nc2cccc(F)c2)c(=O)[nH]1 returned mABHD4 FP inactive, PRMT1 FP inh inactive, SIAE inh inactive, HTRA1 inhibitor inactive and JMJD2C inh inactive.
CCOC(=O)[C@@]12C(=O)C(=O)N[C@]1(c1ccccc1)C1OCCCC12 (stereo partly specified) was read as mABHD4 FP inactive, PRMT1 FP inh inactive, SIAE inh inactive, HTRA1 inhibitor inactive and JMJD2C inh inactive.
For CNC(=O)CSP(=S)(OC)OC the results were mABHD4 FP inactive, PRMT1 FP inh 32, SIAE inh inactive, HTRA1 inhibitor inactive and PRMT1 inh conf 29.
For C=C1C(=O)OC2CC3(C)OC3C3OC3C3=CC(OC3=O)C12 (stereo unspecified) the results were mABHD4 FP inactive, PRMT1 FP inh 44.4, SIAE inh inactive and PRMT1 inh conf 40.1.
COc1ccc(-n2c(=S)[nH]c3ccc(C)cc3c2=O)cc1 was read as mABHD4 FP 32.5, PRMT1 FP inh inactive, SIAE inh inactive, HTRA1 inhibitor inactive and mABHD4 conf inactive.
Screening CNC(=O)C[C@H]1CC[C@@H]2NC[C@H](O)COC[C@H]2O1 returned mABHD4 FP inactive, PRMT1 FP inh inactive and SIAE inh inactive.
